The chains are these.
B1: tRNA (parent)
chain: GUUCCGUUGGCGUAAUGGUAACGCGUCUCCCUCCUAAGGAGAAGACUGCGGGUUCGAGUCCCGUACGGAACG

Drawing on the RNAGym collection of RNA variant scans (doi:10.1126/science.aae0568), this text covers yeast fitness for 37 variants.

Fewer inactive variants are shown than the library holds.

In the data set the parent is B1. Kind of data set: yeast fitness relative to wild type (ratio to wild type); higher = fitter; tRNA-Arg(CCU), competitive growth, 37 C, YPD. In outline: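 Changes in genotype frequencies gave Darwinian fitness relative to wild type. Frequencies were read by 100-nucleotide paired-end sequencing of gene amplicons before and after pooled Saccharomyces cerevisiae strains, carrying tRNA-Arg(CCU) gene variants at the native locus, were competed in YPD at 37°C for 24 hours in six replicates. A genotype was kept only with ≥ 100 starting reads, and estimates < 0.5 were set to 0.5.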
Take GUUCCGUUGGCGUAAUGGUCACGCGUCUCCCUCCUAAGGAGAAGACUGCGGGUACGAGUCCCGUACGGAACG [A20C U54A]: the yeast fitness stood at 0.698.

Regarding GUUCCGUUGGCGUAAUGGUCACGCGUCUCCCUCCGAAGGAGAAGAUUGCGGGUUCGAGUCCCGUACUGAACG [A20C U35G C46U G67U], the yeast fitness is no more than 0.5. Turning to GUUCCGUUGGCGUAAUGGUGACGCGUCUCCCUCCUAGGGAGAAAACUGCGGGUUCGAGUCCCGUACGGAACG [A20G A37G G44A], the yeast fitness came out at 0.658. For GUUCCGUUGGCGUAAUGGUCACGCGUCUCCCUCCUAAGGAGAAGACUGCGGGUUCGAGUCCCGUACGCAACG [A20C G68C] the value was 0.689. In the case of GUUCCGUUGGCGUAAUGGUCACGCGUCUCCCUCCUAAGGAGAAGACUGCGGGUUCGAGUCCCGUACGUAACG [A20C G68U], the yeast fitness was found to be 0.909. For GUUCCGUUGGCGUAAUGGUGUCGCGUCUCCUUCCUAAGGAGAAGCCUGUGGGUUCGAGUCCCGUCCGGAACG [A20G A21U C31U A45C C49U A65C] the value was no more than 0.5; for GUUCCGUUGGCGUAAUGGUGACGCGUCUCCCUCCUAUGGAGAAGACUCCGGGUUCGAGUCCCGUACGGAACG [A20G A37U G48C], 0.603. Consider GUUCCGUUGGCGUAAUGGUCACGCGUCCCCCUCCUAAGGAGAAGACUGCGGGUUCGAGUCCCGUACGGAACG [A20C U28C], for which the yeast fitness was 0.929. For GUUCCGUUGGCGUAAUGGUGUCGCGUCUCCCUCCUAAGGAGAAGACUGCGGGUUCGAGUCCCGUACGGAACG [A20G A21U] the value was 0.782; for GUUCCGUUGGCGUAAUGGUCACGCGCUUCCCUCCUAAGGAGAAGACUGCGGGUUCGAGUCCCGUACAGAACG [A20C U26C C27U G67A], no more than 0.5. Regarding GUUCCGUUGGCGUAAUGGUGACGCGUCUCCCUCCUGAGGAGAAGACUGCGGGUUCGAGUCCCGUGCGGAACG [A20G A36G A65G], the yeast fitness came to 0.846. Turning to GUUCCGUUGGCGUAAUGGUGACGCGUCUCCCUCCUAUGGAGAAGAAUGCGGGUUCGAGUCCCGUACGGAACG [A20G A37U C46A], the yeast fitness is no more than 0.5. With GUUCCGUUGGCGUAAUGGUCACGCGUCUCCCUCCUAAGGAGAAGACGGCGGGUUCGAGUCCCGUACGGUACG [A20C U47G A69U], the yeast fitness came to 0.559. As to GUUCCGUUGGCGUAAUGGUCACGCGUCUCCCUCCUAAGGAGAAGACUGCGGGUUCGAGUCCCGUACCGAUCG [A20C G67C A70U], the yeast fitness came out at 0.761. GUUCCGUUGGCGUAAUGGUCACGCGACUCCCUCGUAAGGAGAAGAGUGCGGGUUCGAGUCCCGUACGGAACG [A20C U26A C34G C46G]: the yeast fitness came out at 0.595. As for GUUCCGUUGGCGUAAUGGUCACGCGUCUCCCUCCUAAGGAGAAGACGGCGGGUUCGAGUGCCGUACGGAACG [A20C U47G C60G], the yeast fitness was no more than 0.5. For GUUCCGUUGGCGUAAUGGUGACGCGUCUCCCUCCUAUGGAGAAGACUGCGGGUUCGAGUACCGUACGGAACG [A20G A37U C60A] the value was 0.626; for GUUCCGUUGGCGUAAUGGUCACGCGUCUCCCUCCUAAGGAGAAGACUGCGGGUUCCAGUCCCGUACGGAACG [A20C G56C], 0.625; for GUUCCGUUGGCGUAAUGGUCACGCGUCUCCCUCCGAAGGAGAAGAUUGCGGGUUCGAGUCCCGUACGGAACG [A20C U35G C46U], no more than 0.5. For GUUCCGUUGGCGUAAUGGUCACGCGUCUCCCUCCUAAGGAGAAGACCGCGGGUUCGAGUCCCGUACGGAACG [A20C U47C] the value was 0.925. Take GUUCCGUUGGCGUAAUGGUCACGCGACUCCCUCGUGAGGAGAAGAGUGCGGGUUCGAGUCCCGUACGGAACG [A20C U26A C34G A36G C46G]: the yeast fitness was no more than 0.5. On to GUUCCGUUGGCGUAAUGGUGACGCGUCUCCCUCCUCAGGAGAAGCCUGCGGAUUCGAGUCCCGUACUGAACG [A20G A36C A45C G52A G67U], for which the yeast fitness is no more than 0.5.

For GUUCCGUUGGCGUAAUGGUCACGCGUCCCACUCCUAAGGAGAACGCUGCGGGUUAGAGUCCCGUACGGAACG [A20C U28C C30A G44C A45G C55A], the yeast fitness is no more than 0.5. The same measure for GUUCCGUUGGCGUAAUGGUGACGCGUCUCCCUCCUUAGGAGAAGACUGCGGGUUCGAGUCCCCCACGGAACG [A20G A36U G63C U64C]: 0.666; for GUUCCGUUGGCGUAAUGGUGUCGCGUCUCCCUCCUGAGGCGAAGACUGCGGGUUUGAGUCCCGUACGGAACG [A20G A21U A36G A40C C55U]: no more than 0.5. On to GUUCCGUUGGCGUAAUGGUCACGCGUCUCCCUCCUAAGGAGAAGACUGCGGGUUCGAGUCCCGAACGGAACG [A20C U64A], for which the yeast fitness worked out at 0.7.

On to GUUCCGUUGGCGUAAUGGUCACGCGUCUCCCUCCUAAGGAGAAGACUGCGGGUUCGAGUCCCGCACGGAACG [A20C U64C], for which the yeast fitness came out at 0.984. Consider GUUCCGUUGGCGUAAUGGUCACGCGUCCCCCUCCUAAGGAAAAGACUGCGGGUUCGAGUCCCGUACGGAACG [A20C U28C G41A], for which the yeast fitness came to 0.592. Turning to GUUCCGUUGGCGUAAUGGUCACGCGUCCCCCUCCUCAGGAGAAGACUGCGGGUUCGAGUCCCGUACGGAACG [A20C U28C A36C], the yeast fitness was no more than 0.5. For GUUCCGUUGGCGUAAUGGUGACGCGUCUCCCUCCUUAGGAGGAGACUGCGGGUUCGAAUCCCGUACGGAACG [A20G A36U A42G G58A], the yeast fitness is no more than 0.5. GUUCCGUUGGCGUAAUGGUGCCGCGUCUCCCUCCUAAGCAGAAGACUGCGGGUUCGAGUCCGGUACGGAACG [A20G A21C G39C C62G]: the yeast fitness was no more than 0.5. The same measure for GUUCCGUUGGCGUAAUGGUCACGCGUCUCCCACCUAUGGAGAAGACUGCGGGUUCGAGUCCCGUACGGAACG [A20C U32A A37U]: no more than 0.5. On to GUUCCGUUGGCGUAAUGGUGACGCGUCUCCCUCCUAGGGAGAAGACUGCGGGUUCGAGACCCGUACGGACCG [A20G A37G U59A A70C], for which the yeast fitness was no more than 0.5. In the case of GUUCCGUUGGCGUAAUGGUCACGCGUCUCCCUCCUAAGGAGAAGACUCCGGGUUCGAGUCCCGUACAGAACG [A20C G48C G67A], the yeast fitness came to 0.638. On to GUUCCGUUGGCGUAAUGGUGGCGCGUCUCCCUCCUAACGAGAAGACUGCCGGUUCGAGUCCCGUACGGAACG [A20G A21G G38C G50C], for which the yeast fitness was no more than 0.5. Take GUUCCGUUGGCGUAAUGGUCACGCGUCUCCCUCCUAAGGAGAAGACUGCAGGUUCGAGUCCUGUACGGAACG [A20C G50A C62U]: the yeast fitness worked out at 1.13. For GUUCCGUUGGCGUAAUGGUGACGCGUCUCCCUCCUUAGGAGAAGACUGCGGGUUCGCGUCCCGUACGGAACG [A20G A36U A57C] the value was no more than 0.5.
